A word on the CC50: it is the concentration giving 50% cytotoxicity. Usually IC50 stands for the concentration that gives 50% inhibition. A low value points to greater potency. As usually defined, the EC50 is the concentration giving half of the maximal effect. Read a low EC50 as a more potent agent.

Structures are written as SMILES.

The subject of one series is HOS. Description: Cytotoxicity against HOS cells assessed as reduction in ATP level after 48 hrs by luciferase reporter gene assay. To be noted: human. In kind it is cell-based. The procedure, abridged: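 HOS cells in DMEM with 5% FBS and 5% newborn calf serum, seeded 4000 per well the day before, exposed to compound for 48 h at 37 °C. Cells lysed and ATP measured with a luciferase (ATPlite) read-out. Signal normalized to untreated cells; CC50 from regression fit.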

For series [1], the target named is T1, Human immunodeficiency virus type 1 integrase (Human immunodeficiency virus 1, UniProt Q7ZJM1). The experiment in a line: Inhibition of HIV-1 integrase-mediated strand transfer activity using [32P]-labeled oligonucleotide as substrate after 2 hrs by densitometric analysis. The procedure, abridged: (§1)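 400 nM integrase with 20 nM [γ-32P]-labeled DNA in 50 mM MOPS pH 7.2, 7.5 mM MgCl2, 14 mM 2-mercaptoethanol; compounds in DMSO. The substrate for 3′-processing was 21T/21B duplex, and for strand transfer the precleaved 19T/21B duplex. Reactions ran 2 h at 37 °C and were quenched with formamide/SDS loading buffer.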
T1 sequence (Q7ZJM1 whole entry): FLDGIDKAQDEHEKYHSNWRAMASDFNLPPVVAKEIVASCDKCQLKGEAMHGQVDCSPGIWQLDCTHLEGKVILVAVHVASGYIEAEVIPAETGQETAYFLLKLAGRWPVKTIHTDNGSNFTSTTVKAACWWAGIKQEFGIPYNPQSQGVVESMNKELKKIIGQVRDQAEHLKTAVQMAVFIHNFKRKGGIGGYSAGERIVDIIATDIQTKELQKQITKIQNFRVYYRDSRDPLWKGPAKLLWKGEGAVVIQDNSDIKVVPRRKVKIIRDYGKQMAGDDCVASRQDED

Series [2] has as its target T1, Human immunodeficiency virus type 1 integrase. Description: Inhibition of HIV-1 integrase-mediated 3'-processing activity using [32P]-labeled oligonucleotide as substrate after 2 hrs by densitometric analysis. The procedure, abridged: as §1
Series [3] can be described thus: Selectivity index, ratio of CC50 for HOS cells to EC50 for wild-type Human immunodeficiency virus 1.
Series [4] has as its system Human immunodeficiency virus 1. Description: Antiviral activity against Human immunodeficiency virus 1 harboring integrase G140S/Q148H double mutant infected in HOS cells preincubated for 3 hrs followed by viral infection measured after 48 hrs by luciferase reporter gene assay. In kind it is functional, organism-based. To be noted: Human immunodeficiency virus 1, HOS. The procedure, abridged:
(§2)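 VSV-g-pseudotyped single-round HIV-1 luciferase vector (pNLNgoMIVR-ΔLUC; IN mutants made by site-directed mutagenesis), produced by 293T transfection. HOS cells seeded the day before, given compound over 10 μM to 0.0005 μM (11 serial dilutions), 3 h at 37 °C, then virus added; 48 h at 37 °C. Luciferase read-out normalized to no-compound infectivity; EC50 from regression fit.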
On the technique in general: A reporter such as luciferase makes a cellular process visible.

In series [5] the test system is Human immunodeficiency virus 1. The experiment in a line: Antiviral activity against Human immunodeficiency virus 1 harboring integrase N155H mutant infected in HOS cells preincubated for 3 hrs followed by viral infection measured after 48 hrs by luciferase reporter gene assay. In kind it is functional, organism-based. The note with it: Human immunodeficiency virus 1, HOS. In a few lines: as §2

For series [6], the system named is Human immunodeficiency virus 1. Description: Antiviral activity against Human immunodeficiency virus 1 harboring integrase Y143R mutant infected in HOS cells preincubated for 3 hrs followed by viral infection measured after 48 hrs by luciferase reporter gene assay. To be noted: Human immunodeficiency virus 1, HOS. In kind it is functional, organism-based. The procedure, abridged: as §2

The subject of series [7] is Human immunodeficiency virus 1. The experiment in a line: Antiviral activity against wild-type Human immunodeficiency virus 1 infected in HOS cells preincubated for 3 hrs followed by viral infection measured after 48 hrs by luciferase reporter gene assay. In kind it is functional, organism-based. The note with it: Human immunodeficiency virus 1, HOS. In a few lines:
as §2

The test system of series [8] is Human immunodeficiency virus 1. Description: Ratio of raltegravir EC50 to compound EC50 for Human immunodeficiency virus 1 harboring integrase E138K/Q148K double mutant. In kind it is functional. The procedure, abridged: (§3)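 VSV-g-pseudotyped single-round HIV-1 luciferase vectors, produced in 293T cells, carrying WT or site-directed mutant IN (G118R, Y143R, N155H, G140S+Q148H, E138K+Q148K). HOS cells were pretreated 3 h at 37 °C with compound (10 μM to 0.0005 μM, 11 serial dilutions), infected, and incubated 48 h. Luciferase signal was normalized to no-compound infectivity, and EC50 was taken from regression fit. Ratios were formed from these EC50s.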

Series [9] deals with Human immunodeficiency virus 1. The experiment in a line: Ratio of raltegravir EC50 to compound EC50 for Human immunodeficiency virus 1 harboring integrase G140S/Q148H double mutant. In kind it is functional. In a few lines:
as §3

In series [10] the test system is Human immunodeficiency virus 1. The experiment in a line: Ratio of raltegravir EC50 to compound EC50 for Human immunodeficiency virus 1 harboring integrase Y143R mutant. In kind it is functional. The procedure, abridged: as §3
Series [11] deals with Human immunodeficiency virus 1. The experiment in a line: Ratio of raltegravir EC50 to compound EC50 for Human immunodeficiency virus 1 harboring integrase N155H mutant. In kind it is functional. The procedure, abridged: as §3
In series [12] the test system is Human immunodeficiency virus 1. Description: Ratio of EC50 for Human immunodeficiency virus 1 harboring integrase G118R mutant to EC50 for wild-type Human immunodeficiency virus 1. In kind it is functional. The procedure, abridged: as §3
The subject of series [13] is Human immunodeficiency virus 1. The experiment in a line: Ratio of EC50 for Human immunodeficiency virus 1 harboring integrase N155H mutant to EC50 for wild-type Human immunodeficiency virus 1. In kind it is functional.

Take `Cc1nnc(C(=O)NC(C)(C)c2nc(C(=O)NCc3ccc(F)cc3)c(O)c(=O)n2C)o1`: the CC50 in the series on HOS is over 100000 nM.
In the case of `O=C(NCc1ccc(F)cc1F)c1cc2ccccc2n(O)c1=O`, the IC50 in series [1] is 19700 nM; in [2], over 333000 nM.
With `COc1cccc2cc(C(=O)NCc3ccc(F)cc3F)c(=O)n(O)c12`, the IC50 in [1] and in series [2] was over 333000 nM throughout.
For `O=C(NCc1ccc(F)c(Cl)c1)c1c(O)c2cccnc2n(O)c1=O`, the selectivity ratio in series [3] came to 2910. Further, the EC50 worked out at 489 nM in [4], 148 nM in series [5], 54 nM in series [6] and 35 nM in [7]. Besides, the CC50 in the series with HOS is 102000 nM. In addition, the half-inhibitory concentration (IC50) was 27 nM in series [1] and 4700 nM in series [2].
Consider `O=C(NCc1ccc(F)c(F)c1)c1c(O)c2cccnc2n(O)c1=O`, for which the selectivity ratio in series [3] is 9600. Further, the concentration giving a half-maximal response (EC50) in [4] was determined as 507 nM; in series [5], 189 nM; in series [6], 45 nM; in series [7], 20 nM. For the same compound, in the series on HOS, the CC50 stood at 192000 nM. The half-inhibitory concentration (IC50) in series [1] stood at 40 nM; in series [2], 3600 nM.
As to `O=C(NCc1ccc(F)cc1F)c1c(O)c2cccnc2n(O)c1=O`, the “Ratio EC50” value in series [8] is listed as 10; in series [9] it was 10; in series [10], 10; in series [11] it was 10; in series [12], 6; in series [13] it was 5. In addition, the selectivity ratio in series [3] turned out to be 22100. Moreover, the EC50 in [4] is 308 nM; in series [5] it was 31 nM; in series [6], 11 nM; in series [7], 6.2 nM. Moreover, in the series with HOS, the CC50 worked out at 137000 nM. Moreover, the IC50 in series [1] was 55 nM; in series [2] it was 1200 nM.
Turning to `O=C(NCc1ccc(F)c(Cl)c1)c1c(O)c2cccnc2[nH]c1=O`, the IC50 was 7800 nM in series [1] and 125000 nM in series [2].
The like results for `O=C(NCc1ccc(F)c(F)c1)c1c(O)c2cccnc2[nH]c1=O` were, in that order, 8100 nM and 93000 nM.
For `O=C(NCc1ccc(F)cc1F)c1c(O)c2cccnc2[nH]c1=O` the same measures were 7100 nM and over 333000 nM.
For `O=C(NCc1ccc(F)c(Cl)c1)c1cc2cccc(O)c2n(O)c1=O` the same measures were 530 nM and 17000 nM.
`O=C(NCc1ccc(F)c(F)c1)c1cc2cccc(O)c2n(O)c1=O`: the IC50 came out at 780 nM in series [1] and 24000 nM in series [2].
As for `O=C(NCc1ccc(F)cc1F)c1cc2cccc(O)c2n(O)c1=O`, the IC50 is 18000 nM in series [1] and 43000 nM in series [2].
As for `O=C(NCc1ccc(F)c(Cl)c1)c1cc2cccnc2n(O)c1=O`, the selectivity ratio in series [3] was over 6580. Moreover, the concentration for a half-maximal effect (EC50) was found to be 90 nM in series [5], 34 nM in [6] and 38 nM in series [7]. Also, the CC50 in the series on HOS is over 250000 nM. In addition, the IC50 in series [1] turned out to be 14 nM; in [2] it was 9400 nM.
As for `O=C(NCc1ccc(F)c(F)c1)c1cc2cccnc2n(O)c1=O`, in [3], the selectivity ratio was over 4030. The EC50 in series [5] is 2200 nM; in [6], 40 nM; in [7], 62 nM. Besides, in the series on HOS, the 50% cytotoxic concentration (CC50) was over 250000 nM. Further, the half-maximal inhibitory concentration (IC50) in series [1] stood at 17 nM; in [2], 13600 nM.
As to `O=C(NCc1ccc(F)cc1F)c1cc2cccnc2n(O)c1=O`, the “Ratio EC50” value in series [13] is given as 26. Further, the selectivity ratio in [3] is over 49000. Also, the half-maximal effective concentration (EC50) came to 438 nM in series [4], 134 nM in series [5] and 5.1 nM in [7]. In addition, the CC50 in the series with HOS was over 250000 nM. For the same compound, the IC50 worked out at 41 nM in series [1] and 6100 nM in series [2].

The values above are taken from ChEMBL document CHEMBL3124837, “Bicyclic 1-hydroxy-2-oxo-1,2-dihydropyridine-3-carboxamide-containing HIV-1 integrase inhibitors having high antiviral potency against cells harboring raltegravir-resistant integrase mutants” (J Med Chem, 2014).
